Activity calls are given as the source filed them. The calls are words filed in the database; no cut-off is given here.

The test system of experiment [1] is Vaccinia virus. Kind of experiment: Antiviral activity against Vaccinia virus infected in human HEL cells assessed as inhibition of virus-induced cytopathic effect after 3 days by MTS assay. It is filed as functional, organism-based. The note with it: Orthopoxvirus vaccinia. In outline: (§1)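 Confluent cell monolayers were infected with 100 CCID50 of virus and allowed 2 h adsorption at 37 °C. Virus was then removed and serial compound dilutions were added. Cultures were incubated at 37 °C for 3 days, until CPE was complete in the untreated virus control. EC50 was the concentration giving 50% inhibition of virus-induced CPE, by visual score or by MTS formazan cell viability.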
In general terms: Protection from cytopathic effect is a common read-out in antiviral testing.

The subject of experiment [2] is Human respirovirus 3. Kind of experiment: Antiviral activity against Parainfluenza 3 virus infected in african green monkey Vero cells assessed as inhibition of virus-induced cytopathic effect after 3 days by MTS assay. It is filed as functional, organism-based. In outline:
as §1

Experiment [3] has as its system Human alphaherpesvirus 1. In words: Antiviral activity against acyclovir-resistant […] kinase-deficient HSV1 KOS infected in human HEL cells assessed as inhibition of virus-induced cytopathic effect after 3 days by MTS assay. It is filed as functional, organism-based. The procedure, abridged:
as §1

Experiment [4] relates to Felid alphaherpesvirus 1. Kind of experiment: Antiviral activity against Feline herpesvirus 1 infected in […] cells assessed as inhibition of virus-induced cytopathic effect after 3 days by MTS assay. It is filed as functional, organism-based. The procedure, abridged:
as §1

Experiment [5] relates to Influenza A virus. Kind of experiment: Antiviral activity against influenza A virus H1N1 infected in MDCK cells assessed as inhibition of virus-induced cytopathic effect after 3 days by MTS assay. It is filed as functional, organism-based. The procedure, abridged:
as §1

Experiment [6] deals with Mammalian orthoreovirus 1. In words: Antiviral activity against Reovirus 1 infected in african green monkey Vero cells assessed as inhibition of virus-induced cytopathic effect after 3 days by MTS assay. It is filed as functional, organism-based. In outline: as §1
The test system of experiment [7] is Influenza B virus. Kind of experiment: Antiviral activity against influenza B virus infected in MDCK cells assessed as inhibition of virus-induced cytopathic effect after 3 days by MTS assay. It is filed as functional, organism-based. In outline:
as §1

The test system of experiment [8] is Escherichia coli. Kind of experiment: Antibacterial activity against Escherichia coli after 24 hrs by serial dilution method. It is filed as functional.
Experiment [9] concerns Bacillus subtilis. Kind of experiment: Antibacterial activity against Bacillus subtilis after 24 hrs by serial dilution method. It is filed as functional.
In experiment [10] the test system is Human alphaherpesvirus 2. Kind of experiment: Antiviral activity against Herpes simplex virus 2 G infected in human HEL cells assessed as inhibition of virus-induced cytopathic effect after 3 days by MTS assay. The note with it: strain G. It is filed as functional, organism-based. The procedure, abridged: as §1
The test system of experiment [11] is Candida albicans. Kind of experiment: Antifungal activity against Candida albicans after 48 hrs by serial dilution method. It is filed as functional. In outline: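 Serial compound dilutions in Sabouraud dextrose broth (tube dilution), incubated 37 °C for 48 h. MIC was read as the lowest concentration with no growth.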
Experiment [12] relates to Influenza A virus. Kind of experiment: Antiviral activity against influenza A virus H3N2 infected in MDCK cells assessed as inhibition of virus-induced cytopathic effect after 3 days by MTS assay. It is filed as functional, organism-based. In outline: as §1
Experiment [13] relates to Human alphaherpesvirus 1. Kind of experiment: Antiviral activity against Herpes simplex virus 1 KOS infected in human HEL cells assessed as inhibition of virus-induced cytopathic effect after 3 days by MTS assay. It is filed as functional, organism-based. The procedure, abridged: as §1
For experiment [14], the system named is Coxsackievirus B4. In words: Antiviral activity against Coxsackie virus B4 infected in african green monkey Vero cells assessed as inhibition of virus-induced cytopathic effect after 3 days by MTS assay. It is filed as functional, organism-based. In outline:
as §1

Experiment [15] relates to Punta Toro virus. In words: Antiviral activity against Punta toro virus infected in african green monkey Vero cells assessed as inhibition of virus-induced cytopathic effect after 3 days by MTS assay. It is filed as functional, organism-based. The procedure, abridged: as §1
The subject of experiment [16] is Vesicular stomatitis virus. In words: Antiviral activity against VSV infected in human HEL cells assessed as inhibition of virus-induced cytopathic effect after 3 days by MTS assay. It is filed as functional, organism-based. The procedure, abridged: as §1
The test system of experiment [17] is Feline coronavirus. In words: Antiviral activity against Feline caronavirus infected in […] cells assessed as inhibition of virus-induced cytopathic effect after 3 days by MTS assay. It is filed as functional, organism-based. The procedure, abridged: as §1
For experiment [18], the system named is Sindbis virus. In words: Antiviral activity against Simbidis virus infected in african green monkey Vero cells assessed as inhibition of virus-induced cytopathic effect after 3 days by MTS assay. It is filed as functional, organism-based. The procedure, abridged:
as §1

Experiment [19] relates to Aspergillus niger. Kind of experiment: Antifungal activity against Aspergillus niger after 7 days by serial dilution method. It is filed as functional.
Experiment [20] deals with Staphylococcus aureus. Kind of experiment: Antibacterial activity against Staphylococcus aureus after 24 hrs by serial dilution method. It is filed as functional.

Regarding `O=C(N/N=C/c1ccccc1Cl)c1cc([N+](=O)[O-])cc([N+](=O)[O-])c1`, the inhibition result in [1], in [2], in [3], in experiment [4], in experiment [5] and in experiment [6] was “inactive” each time. In addition, the inhibition result in experiment [7], in experiment [10], in experiment [12], in [13], in experiment [14] and in [15] was “inactive” each time. For the same molecule, the inhibition result in [16], in [17] and in experiment [18] was “inactive” each time. Also, the values for the MBC in [8], in experiment [9] and in experiment [20] were more than 0.13 uM/ml, 0.065 uM/ml and more than 0.13 uM/ml, respectively. The “-logMIC” value in experiment [11] stood at 2.05; in experiment [19] it was 1.6. In addition, the MFC in [11] and in experiment [19] was more than 0.13 uM/ml throughout.
`CCCCCCCCCCCCCCCCCC(=O)N/N=C/c1ccccc1Cl`: the inhibition result in [1], in experiment [2], in [3], in experiment [4], in experiment [5] and in experiment [6] was “inactive” throughout. Moreover, the inhibition result in [7], in experiment [10], in experiment [12], in [13], in [14] and in experiment [15] was “inactive” in each case. In addition, the inhibition entry in [16], in experiment [17] and in [18] was “inactive” in each case. In addition, the MBC in [8] was more than 0.119 uM/ml; in experiment [9] it was 0.029 uM/ml; in experiment [20] it was more than 0.119 uM/ml. Moreover, the “-logMIC” value was 1.53 in experiment [9], 1.29 in [19] and 1.53 in [20]. The values for the MFC in experiment [11] and in experiment [19] were more than 0.119 uM/ml and 0.059 uM/ml, respectively.
Take `C/C=C/C=C/C(=O)N/N=C/c1ccccc1`: the inhibition entry in experiment [1], in experiment [2], in experiment [3], in experiment [4], in [5] and in [6] was “inactive” each time. In addition, the inhibition result in experiment [7], in [10], in experiment [12], in [13], in experiment [14] and in experiment [15] was “inactive” throughout. In addition, the inhibition entry in experiment [16], in experiment [17] and in experiment [18] was “inactive” in each case. The MBC in [8] was 0.058 uM/ml; in experiment [9], more than 0.233 uM/ml; in experiment [20] it was more than 0.233 uM/ml. The “-logMIC” value in experiment [11] was 0.93; in experiment [19], 1.54. Also, the MFC in experiment [11] and in [19] was more than 0.233 uM/ml in each case.
Take `C/C=C/C=C/C(=O)N/N=C/c1ccccc1Cl`: the inhibition entry in experiment [1], in experiment [2], in experiment [3], in experiment [4], in [5] and in [6] was “inactive” each time. Moreover, the inhibition result in experiment [7], in experiment [10], in [12], in [13], in experiment [14] and in [15] was “inactive” in each case. Moreover, the inhibition entry in experiment [16], in experiment [17] and in [18] was “inactive” throughout. The MBC is 0.1 uM/ml in [8], 0.05 uM/ml in experiment [9] and more than 0.201 uM/ml in experiment [20]. For the same molecule, the MFC in experiment [11] and in experiment [19] was more than 0.201 uM/ml throughout. Besides, the “-logMIC” value in [19] came out at 1.5.
Turning to `CCCCCCCCCCCCCCCC(=O)N/N=C/c1ccccc1`, the inhibition result in [1], in experiment [2], in [3], in experiment [4], in experiment [5] and in experiment [6] was “inactive” throughout. Also, the inhibition result in experiment [7], in experiment [10], in experiment [12], in experiment [13], in [14] and in experiment [15] was “inactive” throughout. For the same molecule, the inhibition entry in experiment [16], in experiment [17] and in [18] was “inactive” in each case. In addition, the MBC in experiment [8] is listed as more than 0.139 uM/ml; in [9], 0.139 uM/ml; in experiment [20], more than 0.139 uM/ml. In addition, the MFC in experiment [11] and in experiment [19] was more than 0.139 uM/ml each time. In addition, in [19], the “-logMIC” value is given as 0.86.
Take `CCCCCCCCCCCCCCCCCC(=O)N/N=C/c1ccccc1`: the inhibition entry in experiment [1], in experiment [2], in experiment [3], in experiment [4], in experiment [5] and in experiment [6] was “inactive” throughout. The inhibition result in experiment [7], in experiment [10], in experiment [12], in [13], in experiment [14] and in [15] was “inactive” each time. Further, the inhibition result in [16], in [17] and in experiment [18] was “inactive” in each case. In addition, the “-logMIC” value in [8] is reported as 1.79; in experiment [9], 1.49; in [11], 2.09; in [19], 1.2. The results for the MBC in [8], in [9] and in experiment [20] were 0.064 uM/ml, less than 0.129 uM/ml and 0.129 uM/ml, respectively. Also, the MFC in experiment [11] is listed as less than 0.129 uM/ml; in experiment [19], 0.03 uM/ml.
In the case of `OC(Cn1cncn1)(Cn1cncn1)c1ccc(F)cc1F` [FLUCONAZOLE], in experiment [19], the “-logMIC” value came to 2.64.

These data come from ChEMBL document CHEMBL1177846, “Benzylidene/2-chlorobenzylidene hydrazides: synthesis, antimicrobial activity, QSAR studies and antiviral evaluation” (Eur J Med Chem, 2010).
